Source: PubChem BioAssay (Johns Hopkins Ion Channel Center)
Rows were chosen to be rich in hits. Some 3.5% of all compounds tested hit in one or more screens of this group.
RGS4 act – RGS4 potentiation or activation. HEK293 M3R/inducible RGS4, carbachol calcium flux Fluo4; active compounds read low. 0.92% of 310,000 active. B-score at 10 µM;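 active = B-score of the integrated calcium signal more than 4 SD below the library mean, with starting fluorescence not abnormally high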;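 note: negative B-score means reduced calcium response which marks RGS4 activation or potentiation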
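Assay system: HEK293 FlpIn-TREx cells, stable M3R, doxycycline-inducible RGS4 / Probe or stimulus: carbachol, ECmax concentration / Times: overnight RGS4 induction, 30 min dye load 37 °C, 20 min compound RT / Signal: kinetic calcium fluorescence imaging with Fluo4-AM dye, 2 µM / Measure: Agonist-evoked peak-minus-minimum fluorescence over baseline, integrated ratio, B score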
MrgX1 antagonist – human MrgX1 receptor antagonism, primary screen | Q96LB2 | MRGX1-HEK293 calcium flux, Fluo-4, BAM8-22 antagonism; active compounds read low | B-score at 10 µM | 1.3% of 310,000 active | AID 588676;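 active = calcium-response B-score plate-corrected more than 3 library SD below zero, starting fluorescence within 5 deviations, no agonist response on first addition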;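 note: peak minus trough fluorescence over baseline after final BAM8-22 challenge near maximal dose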
Target sequence (Q96LB2 whole entry, looked up): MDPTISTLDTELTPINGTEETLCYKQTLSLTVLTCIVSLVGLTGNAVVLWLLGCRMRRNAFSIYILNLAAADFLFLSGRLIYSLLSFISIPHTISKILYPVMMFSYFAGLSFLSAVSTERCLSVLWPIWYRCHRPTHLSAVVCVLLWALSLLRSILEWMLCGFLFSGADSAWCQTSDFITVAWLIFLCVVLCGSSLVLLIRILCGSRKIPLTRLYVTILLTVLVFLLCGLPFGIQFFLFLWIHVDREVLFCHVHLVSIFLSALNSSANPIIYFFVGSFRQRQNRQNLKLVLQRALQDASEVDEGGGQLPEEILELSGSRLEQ
MrgX1 allo act – human MrgX1 positive allosteric modulation, primary screen. Q96LB2. MrgX1-HEK293, Fluo-4 calcium flux, FDSS; active compounds read high. B-score at 10 µM. 0.63% of 310,000 active. AID 588675;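 active = plate-corrected calcium response at least 3 library SD above typical, normal starting fluorescence, not activating the receptor alone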;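 note: compound read alongside a low EC10 to EC30 dose of BAM8-22 agonist; peak minus trough fluorescence over baseline measured at the second addition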
RGS4 block – inhibitors of human RGS4 | P49798 | 0.45% of 310,000 active | B-score at 10 µM | AID 463165 | HEK293 M3R/RGS4 inducible, Fluo-4 calcium flux; active compounds read high; triggered by carbachol at its EC20;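 active = B-score, a plate-corrected calcium signal, over three deviations above library mean, with baseline fluorescence within five deviations of library mean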;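 note: RGS4 expression induced by doxycycline in cells with stable M3 receptor; B-score is computed from the integrated fluorescence ratio over baseline after carbachol; higher B-score means a larger calcium signal and so more RGS4 inhibition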
Target sequence (P49798 whole entry, looked up): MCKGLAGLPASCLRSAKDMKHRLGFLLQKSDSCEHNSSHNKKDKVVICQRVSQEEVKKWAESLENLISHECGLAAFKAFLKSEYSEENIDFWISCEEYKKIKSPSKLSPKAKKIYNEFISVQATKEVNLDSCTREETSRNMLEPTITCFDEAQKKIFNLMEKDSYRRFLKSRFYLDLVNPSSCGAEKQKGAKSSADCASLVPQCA
MrgX1 agonist – human MrgX1 receptor agonism, primary screen | Q96LB2 | MrgX1-HEK293 cells, Fluo-4 calcium fluorescence, agonist mode; active compounds read high | B-score at 10 µM | 0.44% of 310,000 active | AID 588627;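 active = calcium response B-score plate-corrected fluorescence ratio at least 3 library SD, with starting fluorescence B-score inside 5 SD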
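Test system: HEK293 cells stably expressing human MrgX1 receptor; Input: fifteen thousand cells per well; Dosing: compound delivered in addition one of three; Schedule: overnight seeding, then 1 h dark dye loading; Technique: Fluo-4 NW calcium fluorescence; Measure: B-scored fluorescence response ratio; Controls: positive and negative controls per plate.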
RGS4 block valid – validation of RGS4 inhibitors. HEK293 M3R/RGS4, carbachol calcium Fluo-4 fluorescence; carbachol added at its EC20; 0 = buffer wells, 100 = carbachol control. AID 492999. shares compounds with RGS4 block. 65% of 1,700 active. calcium response, % at 10 µM;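 active = duplicate-averaged calcium response above the buffer-only control mean plus 5 SD of those controls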;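 note: integrated fluorescence ratio F max minus min over baseline F0; higher response in RGS4-induced cells means RGS4 inhibition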
M3R Ca ctr – counter-screen for RGS4 inhibitors: effect in non-induced cells; AID 493000; HEK293 M3R non-induced, carbachol calcium Fluo-4; submaximal (EC20) carbachol stimulus; buffer wells 0%, carbachol control wells 100%; shares compounds with RGS4 block; 20% of 1,900 active; activity (percent), % at 10 µM; call rule not given here;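 note: RGS4 induction absent so cells express M3R without RGS4; higher means more calcium signal and flags a non-specific hit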
M3R basal Ca ctr – second counter-screen for RGS4 inhibitors: non-induced cells without carbachol | calcium response (agonist-mode artifact), % at 10 µM | shares compounds with RGS4 block | 22% of 1,900 active | HEK293 M3R/RGS4 non-induced, Fluo-4 calcium, no carbachol; normalised: buffer wells 0%, carbachol wells 100%;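 active = duplicate-averaged calcium rise in uninduced cells above buffer wells' mean plus 5 SD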
Large screens that a line does not name were inactive (follow-up assays come after a bar, where shown).

COC(=O)C1=Nc2ccccc2/C1=C\c1c(O)n(-c2cc(OC)ccc2OC)c(=O)[nH]c1=O	none
Cc1cc(C)cc(N2C(=O)NC(=O)/C(=C/c3cccn3-c3ccc(Cl)cc3)C2=O)c1	none | RGS4 block valid inactive | M3R Ca ctr inactive | M3R basal Ca ctr inactive
CCCCn1c(C)c(C(=O)O)c2cc(OC)c3ccccc3c21	none
O=C1/C(=C/c2ccccc2Cl)N2CCC1CC2	none
CCNC(=O)C1OC(n2cnc3c(N)ncnc32)C(O)C1O (stereo unspecified)	RGS4 block 15.2, MrgX1 agonist 30 | RGS4 block valid 48.5% | M3R Ca ctr 71.5% | M3R basal Ca ctr inactive
Cc1cc(O)c2c(c1)OC(C)(C)C1=C2CC(C)CC1 (stereo unspecified)	none
CN1CCN(Cc2cn(C)c3ccccc23)CC1CCO (stereo unspecified)	none
COc1ccccc1NC(=O)c1cn(CCC#N)nc1-c1ccc(F)cc1	none
COc1cc(/C=C/[N+](=O)[O-])ccc1OC(=O)c1cccnc1	RGS4 block 48.6 | RGS4 block valid 113.0% | M3R Ca ctr 45.0% | M3R basal Ca ctr 26.5%
O=C1NC(=O)C(=Cc2ccc(-c3ccc(F)cc3O)o2)C(=O)N1	RGS4 block 39.5 | RGS4 block valid 73.5% | M3R Ca ctr 31.5% | M3R basal Ca ctr 10.0%
O=c1[nH]c(=O)n(CCC2=CCCCC2)c(O)c1/C=N/Nc1ccccc1	none
CCN1C(=O)C(=Cc2ccc(C)s2)C(=O)N(CC)C1=S	none
Nc1c(C(=O)NCc2ccco2)c2nc3ccccc3nc2n1CCN1CCCCC1	none | RGS4 block valid inactive | M3R Ca ctr inactive | M3R basal Ca ctr 12.0%
CCOC(=O)c1c(C)[nH]c(C)c1C(=O)C(Cc1ccccc1)N(C)C (stereo unspecified)	none
O=C(c1cn(Cc2ccccc2F)c2ncccc12)C(F)(F)F	none
Cc1ccc(/C=C2\C(=O)NC(=S)N(c3cccc(F)c3)C2=O)o1	RGS4 block 15.7 | RGS4 block valid 34.5% | M3R Ca ctr inactive | M3R basal Ca ctr inactive
CCc1nc2ccccc2c(=O)n1-c1ccccc1[N+](=O)[O-]	none
O=c1oc2ccccc2c(O)c1[C@H]1c2ccc(O)cc2Oc2c1c(=O)oc1ccccc21	RGS4 block 11.2 | RGS4 block valid 58.5% | M3R Ca ctr 35.0% | M3R basal Ca ctr inactive
N#CC(C#N)=NNc1ccc(-n2ccc(C(F)(F)F)n2)cc1	none
CC(=O)O[C@]1(C)C(=O)OC/C2=C/CN(C)CCC(OC(=O)[C@@](O)(C(C)O)C[C@H]1C)C2=O (stereo partly specified)	none
Cn1cccc1/C=C1\C(=O)NC(=O)N(Cc2ccccc2)C1=O	none
Cc1ccc(N2C(=O)NC(=O)/C(=C/C=C/c3ccco3)C2=O)cc1	none | RGS4 block valid inactive | M3R Ca ctr inactive | M3R basal Ca ctr 16.0%
COC[C@]12CN(C)C3C4[C@H](OC)[C@H]1C3([C@@H](OC)C[C@H]2O)[C@@H]1C[C@@]2(O)[C@H](OC(=O)c3ccccc3)[C@@H]1[C@]4(OC(C)=O)[C@@H](O)[C@@H]2OC	none
CN1C(=O)/C(=C\c2ccc(Br)s2)C(=O)NC1=S	RGS4 block 19.4 | RGS4 block valid 5.5% | M3R Ca ctr inactive | M3R basal Ca ctr inactive
CCCc1[nH]nc2c1C1(C(=O)N(Cc3ccccc3)c3ccccc31)C(C(=O)OC)=C(N)O2 (stereo unspecified)	RGS4 block 5.94 | RGS4 block valid 19.0% | M3R Ca ctr 29.5% | M3R basal Ca ctr inactive
CCOC(=O)C1CCN(Cc2ccc(Cl)nc2)CC1	RGS4 block 5.52 | RGS4 block valid 9.5% | M3R Ca ctr 30.0% | M3R basal Ca ctr inactive
O=c1[nH]c(=O)n(C2CCCCCC2)c(O)c1C=NCc1cccnc1	none
O=C1NC(=O)N(c2ccc3c(c2)OCO3)C(=O)/C1=C/c1cccs1	RGS4 block 13.5 | RGS4 block valid 18.0% | M3R Ca ctr 34.5% | M3R basal Ca ctr inactive
CCCCn1c(O)c(/C(C)=N/NC(=O)Nc2ccccc2)c(=O)[nH]c1=O	none
Cc1ccc(N2C(=O)NC(=O)/C(=C\C=C\c3ccco3)C2=O)cc1C	RGS4 block 22.4 | RGS4 block valid 28.0% | M3R Ca ctr 31.5% | M3R basal Ca ctr 39.5%
Cc1ccc2c(c1)=NC(=O)/C(=C/c1c(O)[nH]c(=O)[nH]c1=O)C=2	none | M3R Ca ctr inactive | M3R basal Ca ctr inactive
O=[N+]([O-])c1ccc(N2CCCCCC2)c2ncccc12	none
Cc1cccc(N2C(=O)NC(=O)/C(=C\C=C\c3ccco3)C2=O)c1	RGS4 block 17.2, MrgX1 agonist 56.8 | RGS4 block valid 49.0% | M3R Ca ctr 63.5% | M3R basal Ca ctr 88.0%
Cc1ccccc1NP(=O)(Oc1ccccc1F)Oc1ccccc1F	RGS4 act -7.53 | RGS4 block valid inactive | M3R Ca ctr inactive | M3R basal Ca ctr inactive
N#Cc1ccccc1Cn1cc(C(=O)c2ccccc2F)c2ccccc21	none
CC(=NCc1ccc2c(c1)OCO2)c1c(O)n(Cc2ccccc2)c(=O)[nH]c1=O	none
Cn1cccc1/C=C1/C(=O)NC(=O)N(Cc2ccc(F)cc2)C1=O	none | RGS4 block valid inactive | M3R Ca ctr inactive | M3R basal Ca ctr 9.0%
C=CCN1C(=O)/C(=C/c2ccc(Br)s2)C(=O)NC1=S	MrgX1 antagonist -5.62, RGS4 block 10.8 | RGS4 block valid 5.0% | M3R Ca ctr inactive | M3R basal Ca ctr inactive
CCCCCn1c(=O)c(C(=O)Nc2cccc(C)n2)c(O)c2ccccc21	none
O=C1/C(=C\c2ccc(Cl)c(Cl)c2)N2CCC1CC2	RGS4 block 21.2 | RGS4 block valid 16.5% | M3R Ca ctr inactive | M3R basal Ca ctr inactive
CCc1c(-c2ccccc2)nc2ccccc2c1C(=O)N1CCC2(CC1)OCCO2	none
